Reference: ChEMBL document CHEMBL6134765, “Rapid identification of novel indolylarylsulfone derivatives as potent HIV-1 NNRTIs via miniaturized CuAAC click-chemistry-based combinatorial libraries” (RSC Med Chem, 2025)

Columns and labels:
[1] = biological target: Human immunodeficiency virus type 1 reverse transcriptase (Human immunodeficiency virus 1) (UniProt Q72547); experiment: Inhibition of recombinant HIV-1 reverse transcriptase at 0.66 mM incubated for 1 hr by ELISA relative to control
Method in brief: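 Each library compound was tested directly as the crude click mixture (diluted in DMSO to 2 mM per well) against HIV-1 RT at 0.66 mM, using an ELISA-based RT kit following the kit protocol. Blank controls held DMSO, TBTA, CuSO4·5H2O and sodium ascorbate. Inhibition is expressed as a percentage.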

[2] = Cytotoxicity against human MT4 cells assessed as reduction in cell viability incubated for 5 days by MTT assay; format: toxicity, cell-based; settings: time 5 day
Method in brief: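 Mock-infected MT-4 cultures were read by MTT for cell viability. CC50 is the concentration that reduces viability by 50%.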

[3] = Selectivity index, ratio of CC50 for cytotoxicity against human MT4 cells to EC50 for antiviral activity against wild-type HIV-1 IIIB infected in human MT4 cells; format: toxicity, cell-based; settings: read-out: Ratio CC50/EC50
Method in brief: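 Selectivity index is calculated as CC50 (mock-infected MT-4, MTT) divided by EC50 (HIV-1 IIIB protection of MT-4, MTT).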

[4] = tested on: Human immunodeficiency virus 1; experiment: Antiviral activity against HIV-1 harboring F227L/V106A double mutant infected in human MT4 cells assessed as inhibition of virus induced cytotoxicity incubated for 5 days by spectrophometry based MTT assay; format: functional, organism-based; settings: Human immunodeficiency virus 1, MT4, 120 h
Method in brief: (§1)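 MT-4 cells (from Dr. N. Yamamoto, Yamaguchi University) infected with single-mutant (L100I, K103N, Y181C, Y188L, E138K) or double-mutant (F227L/V106A; RES056 = K103N/Y181C) HIV-1 strains. Protection against virus-induced cytotoxicity was read by the MTT method. EC50 is the concentration giving 50% protection of the cell cultures.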

[5] = tested on: Human immunodeficiency virus 1; experiment: Antiviral activity against wild-type HIV-1 IIIB infected in human MT4 cells incubated for 5 days by spectrophometry based MTT assay; format: functional, organism-based; settings: Human immunodeficiency virus 1, IIIB, MT4, 120 h
Method in brief: (§2)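 MTT protection assay in MT-4 cells infected with HIV-1 IIIB or HIV-2 ROD. EC50 is the compound concentration giving 50% protection of the cultures against virus-induced cytotoxicity.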

[6] = tested on: Human immunodeficiency virus 1; experiment: Antiviral activity against HIV-1 harboring RES056 mutant infected in human MT4 cells assessed as inhibition of virus induced cytotoxicity incubated for 5 days by spectrophometry based MTT assay; format: functional, organism-based; settings: Human immunodeficiency virus 1, MT4, 120 h; method in brief: as §1
[7] = tested on: Human immunodeficiency virus 2; experiment: Antiviral activity against HIV-2 ROD infected in human MT4 cells incubated for 5 days by spectrophotometry based MTT assay; format: functional, organism-based; settings: Human immunodeficiency virus 2, ROD, MT4, 120 h; method in brief: as §2
[8] = tested on: Human immunodeficiency virus 1; experiment: Antiviral activity against HIV-1 harboring K103N mutant infected in human MT4 cells assessed as inhibition of virus induced cytotoxicity incubated for 5 days by spectrophometry based MTT assay; format: functional, organism-based; settings: Human immunodeficiency virus 1, MT4, 120 h; method in brief: as §1
[9] = tested on: Human immunodeficiency virus 1; experiment: Antiviral activity against HIV-1 harboring E138K mutant infected in human MT4 cells assessed as inhibition of virus induced cytotoxicity incubated for 5 days by spectrophometry based MTT assay; format: functional, organism-based; settings: Human immunodeficiency virus 1, MT4, 120 h; method in brief: as §1
[10] = tested on: Human immunodeficiency virus 1; experiment: Antiviral activity against HIV-1 harboring L100I mutant infected in human MT4 cells assessed as inhibition of virus induced cytotoxicity incubated for 5 days by spectrophometry based MTT assay; format: functional, organism-based; settings: Human immunodeficiency virus 1, MT4, 120 h; method in brief: as §1
[11] = tested on: Human immunodeficiency virus 1; experiment: Antiviral activity against HIV-1 harboring Y181C mutant infected in human MT4 cells assessed as inhibition of virus induced cytotoxicity incubated for 5 days by spectrophometry based MTT assay; format: functional, organism-based; settings: Human immunodeficiency virus 1, MT4, 120 h; method in brief: as §1
[12] = tested on: Human immunodeficiency virus 1; experiment: Antiviral activity against HIV-1 harboring Y188L mutant infected in human MT4 cells assessed as inhibition of virus induced cytotoxicity incubated for 5 days by spectrophometry based MTT assay; format: functional, organism-based; settings: Human immunodeficiency virus 1, MT4, 120 h; method in brief: as §1

Which inhibition [1] does the source give for `Cc1cc(C)cc(S(=O)(=O)c2c(C(=O)NCc3cn(CCN4C(=O)c5ccccc5C4=O)nn3)[nH]c3ccc(Cl)cc23)c1` here?
Its inhibition is under 85%.

Which inhibition [1] does the source give for `Cc1cc(C)cc(S(=O)(=O)c2c(C(=O)NCc3cn(CC(=O)NC4CC4)nn3)[nH]c3ccc(Cl)cc23)c1` here?
The inhibition was under 85%.

With `Cc1cn([C@H]2C[C@H](N=[N+]=[N-])[C@@H](CO)O2)c(=O)[nH]c1=O` [ZIDOVUDINE] as the compound, how does the CC50 at 120 h [2] read?
Its CC50 at 120 h is over 7480 nM.

And the selectivity ratio [3]?
The selectivity ratio was over 397.

And the EC50 [4]?
Its EC50 is 9 nM.

What about the EC50 [5] of the same compound?
Its EC50 is 19 nM.

And the EC50 [6]?
The EC50 was 2 nM.

With `COC(=O)Cn1cc(CNC(=O)c2[nH]c3ccc(Cl)cc3c2S(=O)(=O)c2cc(C)cc(C)c2)nn1` as the compound, how does the EC50 [7] read?
The EC50 was over 6460 nM.

What about the CC50 at 120 h [2] of the same compound?
The CC50 at 120 h was 6460 nM.

What about the selectivity ratio [3] of the same compound?
Its selectivity ratio is 143.

And the EC50 [8]?
The EC50 was 140 nM.

What about the inhibition [1] of the same compound?
The inhibition was over 85%.

What about the EC50 [9] of the same compound?
Its EC50 is 170 nM.

And the EC50 [10]?
The EC50 was 220 nM.

What about the EC50 [4] of the same compound?
Its EC50 is 1070 nM.

What about the EC50 [11] of the same compound?
Its EC50 is 800 nM.

And the EC50 [5]?
The EC50 was 45 nM.

What about the EC50 [12] of the same compound?
The EC50 was 11700 nM.

What about the EC50 [6] of the same compound?
Its EC50 is over 6460 nM.

For `Cc1cc(C)cc(S(=O)(=O)c2c(C(=O)NCc3cn(Cc4cccc5ccccc45)nn3)[nH]c3ccc(Cl)cc23)c1`, which EC50 [7] is on record?
The EC50 was over 214000 nM.

What about the CC50 at 120 h [2] of the same compound?
Its CC50 at 120 h is over 214000 nM.

And the selectivity ratio [3]?
The selectivity ratio was over 3510.

What about the EC50 [8] of the same compound?
The EC50 was 700 nM.

What about the inhibition [1] of the same compound?
The inhibition was over 85%.

And the EC50 [9]?
The EC50 was 240 nM.

What about the EC50 [10] of the same compound?
Its EC50 is 300 nM.

What about the EC50 [4] of the same compound?
The EC50 was 1990 nM.

What about the EC50 [11] of the same compound?
The EC50 was 620 nM.

And the EC50 [5]?
Its EC50 is 61 nM.

What about the EC50 [12] of the same compound?
The EC50 was 25000 nM.

What about the EC50 [6] of the same compound?
The EC50 was 113000 nM.

For `COc1ccccc1Cn1cc(CNC(=O)c2[nH]c3ccc(Cl)cc3c2S(=O)(=O)c2cc(C)cc(C)c2)nn1`, which inhibition [1] is on record?
Its inhibition is under 85%.

Which inhibition [1] does the source give for `Cc1cc(C)cc(S(=O)(=O)c2c(C(=O)NCc3cn(Cc4ccccc4Cl)nn3)[nH]c3ccc(Cl)cc23)c1` here?
The inhibition was under 85%.

For `COc1cccc(Cn2cc(CNC(=O)c3[nH]c4ccc(Cl)cc4c3S(=O)(=O)c3cc(C)cc(C)c3)nn2)c1`, which inhibition [1] is on record?
The inhibition was under 85%.

For `Cc1cc(C)cc(S(=O)(=O)c2c(C(=O)NCc3cn(Cc4ccc(C(N)=O)cc4)nn3)[nH]c3ccc(Cl)cc23)c1`, which inhibition [1] is on record?
Its inhibition is under 85%.

Which inhibition [1] does the source give for `Cc1cc(C)cc(S(=O)(=O)c2c(C(=O)NCc3cn(Cc4ccc([N+](=O)[O-])cc4)nn3)[nH]c3ccc(Cl)cc23)c1` here?
Its inhibition is under 85%.

For `Cc1cccc(Cn2cc(CNC(=O)c3[nH]c4ccc(Cl)cc4c3S(=O)(=O)c3cc(C)cc(C)c3)nn2)c1`, which inhibition [1] is on record?
Its inhibition is under 85%.

With `Cc1cc(C)cc(S(=O)(=O)c2c(C(=O)NCc3cn(Cc4ccccc4C)nn3)[nH]c3ccc(Cl)cc23)c1` as the compound, how does the inhibition [1] read?
The inhibition was under 85%.

Which inhibition [1] does the source give for `COC(=O)c1cccc(-n2cc(CNC(=O)c3[nH]c4ccc(Cl)cc4c3S(=O)(=O)c3cc(C)cc(C)c3)nn2)c1` here?
The inhibition was under 85%.

With `Cc1cc(C)cc(S(=O)(=O)c2c(C(=O)NCc3cn(Cc4ccc(S(N)(=O)=O)cc4)nn3)[nH]c3ccc(Cl)cc23)c1` as the compound, how does the inhibition [1] read?
The inhibition was under 85%.

Which inhibition [1] does the source give for `Cc1cc(C)cc(S(=O)(=O)c2c(C(=O)NCc3cn(CC(=O)Nc4ccccc4)nn3)[nH]c3ccc(Cl)cc23)c1` here?
Its inhibition is under 85%.

With `Cc1ccc(Cn2cc(CNC(=O)c3[nH]c4ccc(Cl)cc4c3S(=O)(=O)c3cc(C)cc(C)c3)nn2)cc1` as the compound, how does the inhibition [1] read?
Its inhibition is under 85%.

For `Cc1cc(C)cc(S(=O)(=O)c2c(C(=O)NCc3cn(Cc4ccccc4C#N)nn3)[nH]c3ccc(Cl)cc23)c1`, which inhibition [1] is on record?
Its inhibition is under 85%.

Which inhibition [1] does the source give for `Cc1cc(C)cc(S(=O)(=O)c2c(C(=O)NCc3cn(Cc4ccc(Cl)cc4)nn3)[nH]c3ccc(Cl)cc23)c1` here?
The inhibition was under 85%.

What does the source list for `Cc1ccnc2c1NC(=O)c1cccnc1N2C1CC1` [NEVIRAPINE]?
CC50 at 120 h [2]: > 15000 nM; selectivity ratio [3]: > 92; EC50 [4]: ≥ 5410 nM; EC50 [12]: ≥ 7700 nM; EC50 [6]: > 15000 nM

With `Cc1cc(C)cc(S(=O)(=O)c2c(C(=O)NCc3cn(-c4ccc(C(=O)O)cc4)nn3)[nH]c3ccc(Cl)cc23)c1` as the compound, how does the inhibition [1] read?
Its inhibition is under 85%.
